Sampled rows, rich in hits. Any-hit rate of the full collection: about 4.7%.
ADAM10 inh: ADAM10 inhibition, QFRET primary screen; O14672; recombinant ADAM10, EDANS/DABCYL FRET peptide cleavage, 3 h; inhibition, % at 7 µM; hit rate 0.62% among 370,000;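 active means inhibition above a per-campaign cutoff equal to the mean of compounds falling between control-based bounds plus 3 SD, cut at about 20% in these data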
ADAM17 inh: inhibitors of human ADAM17 | P78536 | recombinant ADAM17, EDANS/DABCYL FRET peptide cleavage | inhibition, % at 6.95 µM | hit rate 0.83% among 370,000 | AID 720648;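 active means inhibition above the mean of compounds lying between control limits plus 3 SD, set per campaign, cut at about 8.5% in these data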
Target sequence (P78536 215-824 limits assumed): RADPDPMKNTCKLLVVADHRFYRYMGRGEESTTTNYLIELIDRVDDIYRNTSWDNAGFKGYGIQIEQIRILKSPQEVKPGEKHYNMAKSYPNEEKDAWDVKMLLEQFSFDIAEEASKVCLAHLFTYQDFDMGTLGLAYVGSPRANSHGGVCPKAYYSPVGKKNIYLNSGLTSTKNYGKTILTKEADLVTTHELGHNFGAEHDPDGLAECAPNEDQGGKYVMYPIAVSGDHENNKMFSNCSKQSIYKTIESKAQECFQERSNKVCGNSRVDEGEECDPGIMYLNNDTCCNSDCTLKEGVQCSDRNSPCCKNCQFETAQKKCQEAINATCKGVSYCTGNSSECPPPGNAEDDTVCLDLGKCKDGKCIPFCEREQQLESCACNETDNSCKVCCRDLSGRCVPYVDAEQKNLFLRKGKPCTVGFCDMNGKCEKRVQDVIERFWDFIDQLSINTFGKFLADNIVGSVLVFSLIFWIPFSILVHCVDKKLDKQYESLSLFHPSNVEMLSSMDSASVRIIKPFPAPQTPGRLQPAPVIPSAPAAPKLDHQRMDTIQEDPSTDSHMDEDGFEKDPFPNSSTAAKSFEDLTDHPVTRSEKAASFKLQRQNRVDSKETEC
NR3A LBD binder: modulates the human NR3A ligand-binding domain. Tm shift relative to glycine control, % at 25 µM. hit rate 2.5% among 340,000. NR3A LBD differential scanning fluorimetry, Tm shift; 0% = protein alone, 100% = glycine-bound protein;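 active means melting temperature shift of at least 10% of the positive control shift, at one fixed dose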
MPTP block: inhibitors of mitochondrial permeability transition pore; isolated mouse mitochondria, Ca2+ swelling absorbance, 30 min; inhibition, % at 10 µM; hit rate 1.4% among 360,000; AID 602449;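 active means inhibition of 50% or more, scaled per plate between neutral and stimulator controls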
MT1-MMP act inh: inhibitors of human MT1-MMP activation; HT1080 RFP-PRO-GFP cells, GFP/RFP ratio fluorescence, overnight; percent of plate control window, DMSO zero; GFP/RFP ratio change, % at 20 µM; P50281; hit rate 0.061% among 360,000;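 active means GFP/RFP ratio change of at least 30% with cell ATP level not reduced by more than half and red fluorescence within 50% of control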
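Material – HT1080 RFP-PRO-GFP cells · Control set – DMSO wells and RFP-L50D-GFP cells · Incubation – overnight cell settling, then overnight compound exposure, 37 °C, 5% CO2 · Compound dosing – single-point 20 µM compound, 1% DMSO · Read-out – GFP/RFP fluorescence ratio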
SKN-1 inh: inhibitors of C. elegans SKN-1; C. elegans VP596 Pgst-4::GFP/RFP ratio, acrylamide-induced, 24 h; inhibition, % at 21.8 µM; AID 624304; hit rate 0.49% among 360,000;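 active means interference check ratio from 0.5 to 1.5 plus GFP to RFP signal ratio inhibition reaching or exceeding a fixed threshold, cut at about 30% in these data, passing the limit was not always enough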
ADAM10 confirm: confirmation of inhibitors of human ADAM10; shares compounds with ADAM10 inh; inhibition, % at 6.95 µM; ADAM10 QFRET peptide cleavage, EDANS fluorescence; hit rate 1% among 2,100; AID 743208;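 active means inhibition above about 20% chosen separately for each screening run, limit read from the data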
ADAM17 counter: counter-screen for ADAM10 exosite inhibitors: inhibitors of human ADAM17 | inhibition, % at 6.95 µM | shares compounds with ADAM10 inh | AID 743214 | ADAM17 QFRET peptide cleavage, EDANS fluorescence | hit rate 0.5% among 2,100;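 active means mean triplicate inhibition above the solvent-only control wells' mean plus 3 SD, cut at about 12% in these data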
ADAM10 counter: counter-screen for ADAM17 exosite inhibitors: inhibitors of human ADAM10 | shares compounds with ADAM17 inh | recombinant ADAM10, EDANS/DABCYL FRET peptide cleavage, 3 h | inhibition, % at 6.95 µM | hit rate 47% among 2,900;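 active means mean inhibition over the triplicate runs exceeds the activity threshold set in the earlier primary screen, cut at about 20% in these data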
ADAM17 confirm: confirmation of inhibitors of human ADAM17; shares compounds with ADAM17 inh; inhibition, % at 6.95 µM; recombinant ADAM17, EDANS/DABCYL QFRET peptide cleavage; AID 743257; hit rate 65% among 2,900;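 active means mean inhibition across replicates above the hit cutoff set in the primary screen, cut at about 8.5% in these data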
Large screens that a line does not name were inactive (follow-up assays come after a bar, where shown).

Cc1ccc(NC(=S)NNC(=O)c2ccccc2O)c(C)c1	none
O=C(NCCc1c[nH]c2ccccc12)c1ccc(Sc2ccccc2Cl)c([N+](=O)[O-])c1	ADAM10 inh 22.9, ADAM17 inh 9.1 (no result: NR3A LBD binder, MPTP block, MT1-MMP act inh, SKN-1 inh) | ADAM10 confirm inactive | ADAM17 counter inactive | ADAM10 counter 26.9 | ADAM17 confirm 18.9
C[n+]1ccc(/C=C/c2ccccc2O)c2ccccc21	none
CCc1ccc(C2c3[nH]c4ccccc4c3CCN2C(=O)c2cc(C)nn2C)cc1 (configuration not stated)	ADAM10 inh 23.1, ADAM17 inh 13.0 | ADAM10 confirm inactive | ADAM17 counter inactive | ADAM10 counter inactive | ADAM17 confirm 10.2
CC(O)[C@H]1CNCCN1CC1(c2ccccc2)CC1 (some centres not stated)	ADAM10 inh 20.3, ADAM17 inh 11.0 | ADAM10 confirm inactive | ADAM17 counter inactive | ADAM10 counter inactive | ADAM17 confirm inactive
O=[N+]([O-])c1ccc(N/N=C2\CC3CC=CC23)cc1 (configuration not stated)	none
CNC(=S)NCCCc1ccccc1	none
c1ccc(-c2csc(N3CCOCC3)n2)cc1	none
O=C(CN(C(=O)CNS(=O)(=O)c1ccccc1)c1ccc2c(c1)OCCO2)NC1CCCCC1	none
O=C(CSc1nnc(-c2ccccc2)n1Cc1ccco1)Nc1ccc(OCc2ccccc2)cc1	ADAM10 inh 37.0, ADAM17 inh 10.0 (no result: NR3A LBD binder, MPTP block, MT1-MMP act inh, SKN-1 inh) | ADAM10 confirm inactive | ADAM17 counter inactive | ADAM10 counter 21.4 | ADAM17 confirm 14.3
CSc1ccccc1OCc1cc(C(=O)N2CCc3[nH]cnc3C2c2ccccn2)no1 (configuration not stated)	ADAM10 inh 25.3, ADAM17 inh 10.9 | ADAM10 confirm inactive | ADAM17 counter inactive | ADAM10 counter inactive | ADAM17 confirm inactive
Cc1cc(Cn2nc(-c3ccccc3)cc2C(=O)NCc2cccc(Br)c2)on1	ADAM10 inh 37, ADAM17 inh 11 | ADAM10 confirm inactive | ADAM17 counter inactive | ADAM10 counter 24 | ADAM17 confirm 16
COC(=O)C(Nc1ccccc1Cl)(c1cc(C)c(O)c(C)c1)C(F)(F)F (configuration not stated)	ADAM10 inh 29.8, ADAM17 inh 12.6 | ADAM10 confirm inactive | ADAM17 counter inactive | ADAM10 counter 41.2 | ADAM17 confirm 20.2
CC(C)C[C@H](NC(=O)c1nc[nH]c1C(=O)NCc1ccc(CNC(=O)OC(C)(C)C)cc1)C(=O)OC(C)(C)C	ADAM10 inh 24.4, ADAM17 inh 16.3 | ADAM10 confirm inactive | ADAM17 counter inactive | ADAM10 counter 52.5 | ADAM17 confirm 24.7
COC(=O)C1=CC[C@@H](NC(=O)OC(C)(C)C)[C@H](O)[C@H]1O[Si](C)(C)C(C)(C)C	ADAM10 inh 21.8, ADAM17 inh 9.9 (no result: NR3A LBD binder, MPTP block, MT1-MMP act inh, SKN-1 inh) | ADAM10 confirm inactive | ADAM17 counter inactive | ADAM10 counter inactive | ADAM17 confirm inactive
O=C1N[C@@H](Cc2c[nH]c3ccccc23)COC(=O)[C@@H](Cc2ccc(F)cc2)C/C=C\C[C@H]1CC(=O)N(CCO)Cc1ccccc1	ADAM10 inh 24, ADAM17 inh 9.7 | ADAM10 confirm inactive | ADAM17 counter inactive | ADAM10 counter 30 | ADAM17 confirm 15
COC(=O)CN1C(c2cccc(Cl)c2)=Nc2ccc(Cl)cc2C1c1ccccc1 (configuration not stated)	ADAM10 inh 21.2, ADAM17 inh 16.2 | ADAM10 confirm inactive | ADAM17 counter inactive | ADAM10 counter inactive | ADAM17 confirm 8.8
CCOc1ccc(S(=O)(=O)N(CC(=O)Nc2cc(C)on2)Cc2ccccc2Cl)cc1	ADAM10 inh 29.0, ADAM17 inh 15.9 | ADAM10 confirm inactive | ADAM17 counter inactive | ADAM10 counter inactive | ADAM17 confirm inactive
CC(C)OP(=O)(OC(C)C)C(NC(=O)c1ccccc1Br)C(N)=O (configuration not stated)	none
CC(=O)Nc1ccc(-c2ccnc3c2CC(C)(C(=O)NCc2ccncc2)O3)cc1 (configuration not stated)	none (no result: NR3A LBD binder)
Cc1cc(Cl)ccc1OC(C)C(=O)N1CCCN(C(=O)C(C)Oc2ccc(Cl)cc2C)CC1 (configuration not stated)	ADAM10 inh 25.5, ADAM17 inh 15.1 | ADAM10 confirm inactive | ADAM17 counter inactive | ADAM10 counter 28.6 | ADAM17 confirm 17.5
Cc1ccc(Nc2nnc(SCC(=O)Nc3cccc(S(=O)(=O)N4CCCCC4)c3)s2)cc1	ADAM10 inh 27, ADAM17 inh 11, NR3A LBD binder 18 | ADAM10 confirm inactive | ADAM17 counter inactive | ADAM10 counter 30 | ADAM17 confirm 17
CCOC(=O)c1ccc(NC(=S)NCCc2ccccc2)cc1	ADAM10 inh 46, ADAM17 inh 11 | ADAM10 confirm inactive | ADAM17 counter inactive | ADAM10 counter 21 | ADAM17 confirm 11
Cn1c(O)c(C(C#N)=C2N=c3ccccc3=N2)c2ccccc21	none
CNC(=O)c1cnc(-c2ccccc2)nc1-c1ccccc1	none
O=C1CCCN1c1ccc(S(=O)(=O)Oc2cccc(Cl)c2)cc1[N+](=O)[O-]	ADAM10 inh 19.9, ADAM17 inh 9.7 | ADAM10 confirm inactive | ADAM17 counter inactive | ADAM10 counter inactive | ADAM17 confirm inactive
CC(C)(C)OC(=O)NCCCC[C@H](NC(=O)c1nc[nH]c1C(=O)NCc1ccc(CNC(=O)OC(C)(C)C)cc1)C(=O)OC(C)(C)C	ADAM10 inh 20.5, ADAM17 inh 13.0 | ADAM10 confirm inactive | ADAM17 counter inactive | ADAM10 counter 29.2 | ADAM17 confirm 14.8
